Positions of bridges follow the written chain, without caps; N, C: chain ends. Residues, ends and D or L forms follow the SMILES beside them.
Tests used:
Kallikrein-4 = Kallikrein-4 (Homo sapiens, UniProt Q9Y5K2); experiment: Inhibition of KLK4 (unknown origin) expressed in sf9 cells using Ac-FVQR-pNA as substrate preincubated for 30 mins followed by substrate addition and measured for 7 mins by spectrophotometric method
[1] = Drug uptake in human HeLa cells at 4 uM using Alexa Fluor 488 conjugated test compound after 1 hr by trypan blue dye based flow cytometry relative to HIV-Tat; type: ADME, cell-based
Summary of the method: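 HeLa cells given Alexa Fluor 488-conjugated peptides (4 μM). Mean fluorescence measured by flow cytometry before and after trypan blue quenching of extracellular signal. Values normalized to the HIV-TAT positive control (post-trypan blue). Three independent experiments, SD; one-way ANOVA with Tukey's post hoc test.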

HeLa = experiment: Cytotoxicity against human HeLa cells up to 64 uM after 2 hrs by resazurin dye based assay; type: cell-based
Summary of the method: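 HeLa cells exposed to peptides for 2 h, concentrations up to 64 μM. Resazurin then added for 18 h at 37 °C. Resorufin absorbance read at 540 and 620 nm, and viability % expressed as the A620/A540 ratio. Three independent experiments, standard deviation.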

Plasma kallikrein = Plasma kallikrein (Homo sapiens, UniProt P03952); experiment: Inhibition of plasma kallikrein (unknown origin) using Ac-NLTR-pNA as substrate preincubated for 30 mins followed by substrate addition and measured for 7 mins by spectrophotometric method
Sequence of Plasma kallikrein (P03952 20-390 limits assumed): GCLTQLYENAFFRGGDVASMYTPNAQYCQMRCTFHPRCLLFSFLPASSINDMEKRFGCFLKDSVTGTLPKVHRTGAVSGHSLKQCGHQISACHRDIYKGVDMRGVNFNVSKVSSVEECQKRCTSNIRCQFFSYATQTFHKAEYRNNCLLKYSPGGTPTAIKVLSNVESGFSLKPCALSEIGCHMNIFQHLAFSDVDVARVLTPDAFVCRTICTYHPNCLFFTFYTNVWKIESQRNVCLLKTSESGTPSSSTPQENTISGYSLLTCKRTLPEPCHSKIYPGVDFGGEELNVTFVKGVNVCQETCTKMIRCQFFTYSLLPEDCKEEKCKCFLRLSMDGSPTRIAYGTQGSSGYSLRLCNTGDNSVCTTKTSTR
Sequence of Plasma kallikrein (P03952 391-638 limits assumed): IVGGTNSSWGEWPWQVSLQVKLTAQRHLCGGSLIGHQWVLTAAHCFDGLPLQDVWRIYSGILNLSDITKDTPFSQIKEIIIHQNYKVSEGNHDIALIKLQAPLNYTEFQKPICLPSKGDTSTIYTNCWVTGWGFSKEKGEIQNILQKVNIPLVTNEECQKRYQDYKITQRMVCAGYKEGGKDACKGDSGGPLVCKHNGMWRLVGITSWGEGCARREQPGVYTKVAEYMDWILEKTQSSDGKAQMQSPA

Kallikrein-14 = molecular target: T1, Kallikrein-14 (Homo sapiens, UniProt Q9P0G3); experiment: Inhibition of KLK14 (unknown origin) expressed in sf9 cells using Ac-YANR-pNA as substrate preincubated for 30 mins followed by substrate addition and measured for 7 mins by spectrophotometric method
T1 sequence (Q9P0G3 whole entry): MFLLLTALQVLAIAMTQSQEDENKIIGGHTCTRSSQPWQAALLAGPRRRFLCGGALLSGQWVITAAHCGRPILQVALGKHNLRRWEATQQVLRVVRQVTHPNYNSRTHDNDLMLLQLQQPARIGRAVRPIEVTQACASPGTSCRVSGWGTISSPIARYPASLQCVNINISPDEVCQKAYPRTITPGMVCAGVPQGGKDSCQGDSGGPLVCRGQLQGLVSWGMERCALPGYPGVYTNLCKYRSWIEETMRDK

Coagulation factor X = Coagulation factor X (Homo sapiens, UniProt P00742); experiment: Inhibition of factor 10a (unknown origin) using Ac-QRSR-pNA as substrate preincubated for 30 mins followed by substrate addition and measured for 7 mins by spectrophotometric method
Sequence of Coagulation factor X (P00742 41-179 limits assumed): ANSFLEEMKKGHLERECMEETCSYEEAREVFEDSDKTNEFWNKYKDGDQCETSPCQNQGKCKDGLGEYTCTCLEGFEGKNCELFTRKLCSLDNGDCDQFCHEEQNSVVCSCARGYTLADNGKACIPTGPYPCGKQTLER
Sequence of Coagulation factor X (P00742 235-488 limits assumed): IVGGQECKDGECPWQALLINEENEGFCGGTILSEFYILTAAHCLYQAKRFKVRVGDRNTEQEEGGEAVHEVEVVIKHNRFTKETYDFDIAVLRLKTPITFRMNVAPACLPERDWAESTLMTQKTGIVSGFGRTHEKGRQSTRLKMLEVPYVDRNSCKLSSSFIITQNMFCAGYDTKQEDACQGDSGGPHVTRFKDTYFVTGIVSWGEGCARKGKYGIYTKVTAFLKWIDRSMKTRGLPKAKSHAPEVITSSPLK

Coagulation factor XII = molecular target: T2, Coagulation factor XII (Homo sapiens, UniProt P00748); experiment: Inhibition of factor 12a (unknown origin) using Ac-QRFR-pNA as substrate preincubated for 30 mins followed by substrate addition and measured for 7 mins by spectrophotometric method
T2 sequence (P00748 whole entry): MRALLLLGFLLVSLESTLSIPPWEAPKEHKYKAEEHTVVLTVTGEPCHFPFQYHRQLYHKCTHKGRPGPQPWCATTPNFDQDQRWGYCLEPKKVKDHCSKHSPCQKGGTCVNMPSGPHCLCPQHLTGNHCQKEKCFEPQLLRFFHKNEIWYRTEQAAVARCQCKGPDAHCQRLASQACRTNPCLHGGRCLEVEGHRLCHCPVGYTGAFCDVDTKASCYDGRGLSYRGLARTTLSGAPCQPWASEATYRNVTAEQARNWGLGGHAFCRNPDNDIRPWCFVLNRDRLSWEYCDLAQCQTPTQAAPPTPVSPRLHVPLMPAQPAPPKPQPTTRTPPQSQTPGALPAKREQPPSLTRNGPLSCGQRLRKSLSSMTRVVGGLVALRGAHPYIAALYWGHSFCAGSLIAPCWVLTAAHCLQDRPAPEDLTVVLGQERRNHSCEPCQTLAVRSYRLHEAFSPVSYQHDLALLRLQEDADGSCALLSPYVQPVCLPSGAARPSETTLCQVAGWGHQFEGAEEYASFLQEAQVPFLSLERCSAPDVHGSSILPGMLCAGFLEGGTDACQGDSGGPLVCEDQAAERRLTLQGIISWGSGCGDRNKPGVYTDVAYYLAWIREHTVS

Prothrombin = Prothrombin (Homo sapiens, UniProt P00734); experiment: Inhibition of thrombin (unknown origin) using Bz-FVR-pNA as substrate preincubated for 30 mins followed by substrate addition and measured for 7 mins by spectrophotometric method
Kallikrein-7 = Kallikrein-7 (Homo sapiens, UniProt P49862); experiment: Inhibition of KLK7 (unknown origin) expressed in Pichia pastoris strain X-33 using KHLY-pNA as substrate preincubated for 30 mins followed by substrate addition and measured for 7 mins by spectrophotometric method
Sequence of Kallikrein-7 (P49862 whole entry): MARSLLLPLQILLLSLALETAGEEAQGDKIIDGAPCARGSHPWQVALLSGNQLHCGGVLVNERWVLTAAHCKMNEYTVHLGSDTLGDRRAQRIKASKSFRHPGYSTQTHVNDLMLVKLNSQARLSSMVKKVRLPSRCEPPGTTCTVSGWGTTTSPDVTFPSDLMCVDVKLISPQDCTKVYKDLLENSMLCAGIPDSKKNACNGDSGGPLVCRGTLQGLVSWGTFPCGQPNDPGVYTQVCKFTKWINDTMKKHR

Plasminogen = Plasminogen (Homo sapiens, UniProt P00747); experiment: Inhibition of plasmin (unknown origin) using Ac-RM(O2)YR-pNA as substrate preincubated for 30 mins followed by substrate addition and measured for 7 mins by spectrophotometric method
Sequence of Plasminogen (P00747 97-580 limits assumed): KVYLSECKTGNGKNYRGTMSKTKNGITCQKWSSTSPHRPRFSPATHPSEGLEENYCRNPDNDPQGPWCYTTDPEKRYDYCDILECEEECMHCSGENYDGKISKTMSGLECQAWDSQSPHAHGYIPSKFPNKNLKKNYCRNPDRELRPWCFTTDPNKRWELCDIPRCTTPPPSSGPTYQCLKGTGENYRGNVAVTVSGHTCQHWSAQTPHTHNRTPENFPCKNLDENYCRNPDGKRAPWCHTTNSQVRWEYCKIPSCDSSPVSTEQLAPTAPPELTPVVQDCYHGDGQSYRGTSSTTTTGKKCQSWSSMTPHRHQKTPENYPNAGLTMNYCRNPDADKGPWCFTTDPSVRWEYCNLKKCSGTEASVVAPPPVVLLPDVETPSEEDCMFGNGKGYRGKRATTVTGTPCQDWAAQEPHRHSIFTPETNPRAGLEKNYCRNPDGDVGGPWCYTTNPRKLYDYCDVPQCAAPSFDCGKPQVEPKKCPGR
Sequence of Plasminogen (P00747 581-810 limits assumed): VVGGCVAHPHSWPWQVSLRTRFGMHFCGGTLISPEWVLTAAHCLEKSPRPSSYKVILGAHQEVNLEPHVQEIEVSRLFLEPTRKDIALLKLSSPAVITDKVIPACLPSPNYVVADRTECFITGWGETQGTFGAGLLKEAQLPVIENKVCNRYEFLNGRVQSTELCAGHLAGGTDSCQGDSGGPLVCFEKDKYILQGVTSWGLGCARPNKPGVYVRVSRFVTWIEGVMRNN

[2] = Stability in human serum at 200 uM up to 24 hrs by RP-HPLC analysis; type: ADME, cell-free
Summary of the method: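 Peptides incubated in human serum for up to 24 h. At each time point, the area of the peptide peak on analytical HPLC is expressed as a percentage of the peptide peak in PBS at 0 h. Three independent experiments, SD.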

Kallikrein-5 = molecular target: T3, Kallikrein-5 (Homo sapiens, UniProt Q9Y337); experiment: Inhibition of KLK5 (unknown origin) expressed in Pichia pastoris strain X-33 using Ac-YRSR-pNA as substrate preincubated for 30 mins followed by substrate addition and measured for 7 mins by spectrophotometric method
T3 sequence (Q9Y337 whole entry): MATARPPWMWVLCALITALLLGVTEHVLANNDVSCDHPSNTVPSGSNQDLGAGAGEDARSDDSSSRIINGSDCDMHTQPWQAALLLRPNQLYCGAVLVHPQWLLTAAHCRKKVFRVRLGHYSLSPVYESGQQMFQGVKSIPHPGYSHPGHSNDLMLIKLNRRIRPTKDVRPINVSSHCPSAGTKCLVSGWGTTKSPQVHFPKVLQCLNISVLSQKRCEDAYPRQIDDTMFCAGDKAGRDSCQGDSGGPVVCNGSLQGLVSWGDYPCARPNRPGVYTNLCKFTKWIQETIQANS

Trypsin = Trypsin (Homo sapiens, UniProt P07477+P07478+P35030); experiment: Inhibition of trypsin (unknown origin) using Bz-FVR-pNA as substrate preincubated for 30 mins followed by substrate addition and measured for 7 mins by spectrophotometric method; type: protein assay

Sequence of Kallikrein-4 (Q9Y5K2 whole entry): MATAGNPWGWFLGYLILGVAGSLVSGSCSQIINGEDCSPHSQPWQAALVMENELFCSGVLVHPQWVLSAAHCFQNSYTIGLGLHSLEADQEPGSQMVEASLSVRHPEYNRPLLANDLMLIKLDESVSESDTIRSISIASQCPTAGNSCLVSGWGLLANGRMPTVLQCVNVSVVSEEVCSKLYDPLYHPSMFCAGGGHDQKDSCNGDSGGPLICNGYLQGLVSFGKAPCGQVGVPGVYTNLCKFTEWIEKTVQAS

Ki (Kallikrein-4) | Drug uptake [1] | SMILES | Activity (HeLa) | also measured
1.3 nM |  | CC[C@H](C)[C@@H]1NC(=O)[C@@H]2CSSC[C@@H]3NC(=O)[C@H](Cc4ccccc4)NC(=O)CNC(=O)CNC(=O)[C@H](CC(=O)O)NC(=O)[C@H](CO)NC(=O)CNC(=O)[C@H](CO)NC(=O)CNC(=O)[C@@H]4CSSC[C@H](NC(=O)[C@H](CC(=O)O)NC(=O)[C@H](CO)NC(=O)[C@H](CC(=O)O)NC(=O)[C@H](CCCNC(=N)N)NC(=O)[C@H](CCCNC(=N)N)NC(=O)[C@H](CSSC[C@H](NC1=O)C(=O)N[C@@H](CCCNC(=N)N)C(=O)NCC(=O)N[C@@H](CC(N)=O)C(=O)NCC(=O)N[C@@H](Cc1ccc(O)cc1)C(=O)N4)NC(=O)[C@H](CCCCN)NC(=O)[C@H](CCCCN)NC(=O)[C@H](CC(C)C)NC(=O)[C@H]([C@@H](C)CC)NC(=O)[C@H](CCCCN)NC(=O)[C@@H]1CCCN1C3=O)C(=O)N1CCC[C@H]1C(=O)NCC(=O)N[C@@H](C)C(=O)N2 |  | 
0.13 nM |  | CC[C@H](C)[C@@H]1NC(=O)[C@@H]2CSSC[C@@H]3NC(=O)[C@H](C(C)C)NC(=O)CNC(=O)CNC(=O)[C@H](CC(=O)O)NC(=O)[C@H](CO)NC(=O)CNC(=O)[C@H](CO)NC(=O)CNC(=O)[C@@H]4CSSC[C@H](NC(=O)[C@H](CC(=O)O)NC(=O)[C@H](CO)NC(=O)[C@H](CC(=O)O)NC(=O)[C@H](CCCNC(=N)N)NC(=O)[C@H](CCCNC(=N)N)NC(=O)[C@H](CSSC[C@H](NC1=O)C(=O)N[C@@H](CCCNC(=N)N)C(=O)NCC(=O)N[C@@H](CC(N)=O)C(=O)NCC(=O)N[C@@H](Cc1ccc(O)cc1)C(=O)N4)NC(=O)[C@H](CCCCN)NC(=O)[C@H](CCCCN)NC(=O)[C@H](CC(C)C)NC(=O)[C@H]([C@@H](C)CC)NC(=O)[C@H](CCCCN)NC(=O)[C@H](CCC(N)=O)NC3=O)C(=O)N1CCC[C@H]1C(=O)NCC(=O)N[C@@H](C)C(=O)N2 |  | 
1.8 nM | Not Active | CC[C@H](C)[C@@H]1NC(=O)[C@@H]2CSSC[C@@H]3NC(=O)[C@H](C(C)C)NC(=O)CNC(=O)CNC(=O)[C@H](CC(=O)O)NC(=O)[C@H](CO)NC(=O)CNC(=O)[C@H](CO)NC(=O)CNC(=O)[C@@H]4CSSC[C@H](NC(=O)[C@H](CC(=O)O)NC(=O)[C@H](CO)NC(=O)[C@H](CC(=O)O)NC(=O)[C@H](CCC(N)=O)NC(=O)[C@H](CCC(N)=O)NC(=O)[C@H](CSSC[C@H](NC1=O)C(=O)N[C@@H](CCCCN)C(=O)NCC(=O)N[C@@H](CC(N)=O)C(=O)NCC(=O)N[C@@H](Cc1ccc(O)cc1)C(=O)N4)NC(=O)[C@H](CCC(N)=O)NC(=O)[C@H](CCC(N)=O)NC(=O)[C@H](CC(C)C)NC(=O)[C@H]([C@@H](C)CC)NC(=O)[C@H](CCCNC(=N)N)NC(=O)[C@@H]1CCCN1C3=O)C(=O)N1CCC[C@H]1C(=O)NCC(=O)N[C@@H](C)C(=O)N2 (cyclo(ACICKGNGYCGSGSDGGVCPRILQQCQQDSDCPG); disulfide 2-19, 4-26, 10-32) | Non-Toxic | 
0.44 nM | Not Active | CC[C@H](C)[C@@H]1NC(=O)[C@@H]2CSSC[C@@H]3NC(=O)[C@H](Cc4ccccc4)NC(=O)CNC(=O)CNC(=O)[C@H](CC(=O)O)NC(=O)[C@H](CO)NC(=O)CNC(=O)[C@H](CO)NC(=O)CNC(=O)[C@@H]4CSSC[C@H](NC(=O)[C@H](CC(=O)O)NC(=O)[C@H](CO)NC(=O)[C@H](CC(=O)O)NC(=O)[C@H](CCC(N)=O)NC(=O)[C@H](CCC(N)=O)NC(=O)[C@H](CSSC[C@H](NC1=O)C(=O)N[C@@H](CCCCN)C(=O)NCC(=O)N[C@@H](CC(N)=O)C(=O)NCC(=O)N[C@@H](Cc1ccc(O)cc1)C(=O)N4)NC(=O)[C@H](CCC(N)=O)NC(=O)[C@H](CCC(N)=O)NC(=O)[C@H](CC(C)C)NC(=O)[C@H]([C@@H](C)CC)NC(=O)[C@H](CCCNC(=N)N)NC(=O)[C@H](CCC(N)=O)NC3=O)C(=O)N1CCC[C@H]1C(=O)NCC(=O)N[C@@H](C)C(=O)N2 (cyclo(ACICKGNGYCGSGSDGGFCQRILQQCQQDSDCPG); disulfide 2-19, 4-26, 10-32) | Non-Toxic | Ki (Plasma kallikrein): > 10000 nM; Ki (Kallikrein-14): > 10000 nM; Ki (Coagulation factor X): 520 nM; Ki (Coagulation factor XII): > 10000 nM; Ki (Prothrombin): > 10000 nM; Ki (Kallikrein-7): > 10000 nM; Ki (Plasminogen): > 10000 nM; Stability [2]: Stable; Ki (Kallikrein-5): > 10000 nM; Ki (Trypsin): 6.9 nM
0.3 nM | Not Active | CC[C@H](C)[C@@H]1NC(=O)[C@@H]2CSSC[C@@H]3NC(=O)[C@H](C(C)C)NC(=O)CNC(=O)CNC(=O)[C@H](CC(=O)O)NC(=O)[C@H](CO)NC(=O)CNC(=O)[C@H](CO)NC(=O)CNC(=O)[C@@H]4CSSC[C@H](NC(=O)[C@H](CC(=O)O)NC(=O)[C@H](CO)NC(=O)[C@H](CC(=O)O)NC(=O)[C@H](CCCNC(=N)N)NC(=O)[C@H](CCCNC(=N)N)NC(=O)[C@H](CSSC[C@H](NC1=O)C(=O)N[C@@H](CCCNC(=N)N)C(=O)NCC(=O)N[C@@H](CC(N)=O)C(=O)NCC(=O)N[C@@H](Cc1ccc(O)cc1)C(=O)N4)NC(=O)[C@H](CCCCN)NC(=O)[C@H](CCCCN)NC(=O)[C@H](CC(C)C)NC(=O)[C@H]([C@@H](C)CC)NC(=O)[C@H](CCCNC(=N)N)NC(=O)[C@@H]1CCCN1C3=O)C(=O)N1CCC[C@H]1C(=O)NCC(=O)N[C@@H](C)C(=O)N2 |  | 
